Screening results as filed in PubChem.
KCNK3 inh: human KCNK3 channel inhibition, primary screen. O14649. 340,000 tested, 0.84% active. CHO-KCNK3 thallium flux, FluxOR fluorescence; active compounds read low. B-score at 10 µM;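 active = B-score under library mean minus 4 SD, starting fluorescence ratio at most library mean plus 5 SD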;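 also: more negative B-score means stronger inhibition of thallium flux through KCNK3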
Target sequence (O14649 whole entry, looked up): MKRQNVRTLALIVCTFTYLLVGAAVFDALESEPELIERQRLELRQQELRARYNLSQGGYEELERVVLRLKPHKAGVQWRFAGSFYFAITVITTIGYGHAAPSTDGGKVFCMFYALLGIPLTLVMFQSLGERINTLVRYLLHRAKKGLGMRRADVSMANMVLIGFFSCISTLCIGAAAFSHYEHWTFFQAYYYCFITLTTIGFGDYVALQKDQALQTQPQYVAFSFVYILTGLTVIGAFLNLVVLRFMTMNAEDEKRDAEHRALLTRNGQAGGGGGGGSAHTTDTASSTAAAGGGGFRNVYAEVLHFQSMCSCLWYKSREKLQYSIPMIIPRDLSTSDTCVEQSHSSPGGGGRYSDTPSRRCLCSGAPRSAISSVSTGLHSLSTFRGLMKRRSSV
hERG rescue: hERG (human) protection from proarrhythmic block. Q12809. CHO-hERG, FluxOR thallium flux, dofetilide IC70 present. activation (rescue from dofetilide block), less the hit threshold, % at 10 µM. 310,000 tested, 0.51% active;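 active = activation above the mean of controls blocked by dofetilide plus 5 SD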;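 also: thallium influx through hERG after potassium depolarization seen as dye fluorescence rise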
KCNQ1 block: human KCNQ1 channel inhibition. 310,000 tested, 1.3% active. AID 2642. CHO-K1 KCNQ1, FluxOR thallium flux fluorescence; active compounds read high. B-score at 10 µM. P51787;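 active = compounds whose thallium flux B-score, printed positive for inhibition, exceeds three library SD while starting fluorescence stays within three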;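 also: channel opened by potassium depolarization with thallium stimulus after 20 min compound exposure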
KCNK9 block: blocks the human KCNK9 two-pore domain potassium channel. HEK293 KCNK9, FluxOR thallium flux fluorescence; active compounds read low. B-score at 10 µM. 310,000 tested, 1.2% active. AID 488922;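 active = ratio B-score over 3 SD below the library mean, with starting fluorescence within 5 SD of its mean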;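 also: negative B-score means less thallium flux so channel inhibition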
KCNQ1 act: potentiators or activators of human KCNQ1 potassium channel; AID 2648; 310,000 tested, 0.35% active; P51787; B-score at 10 µM; CHO-K1 KCNQ1, thallium flux FluxOR fluorescence; active compounds read high;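 active = fluorescence ratio B-score, a plate-corrected score, at least three library SD, with initial intensity B-score within 5 SD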
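Test system: CHO-K1 cells stably expressing KCNQ1 / Medium: assay buffer / Also added: depolarizing K+/Tl+ stimulus, K2SO4 and Tl2SO4 each 12.5 mM in 5x stock / Incubation: 90 min dye loading and 20 min compound exposure, both at room temperature / Signal: thallium influx via FluxOR fluorescence, kinetic imaging / Evaluation: B score of baseline-normalized fluorescence ratio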
An asterisk follows results filed as active; i = inactive; / = not tested or not shown. Sampled rows, rich in hits. Any-hit rate of the full collection: about 3.1%.

SMILES	KCNK3 inh	hERG rescue	KCNQ1 block	KCNK9 block	KCNQ1 act
O=C(N=Nc1c(O)[nH]c2ccc([N+](=O)[O-])cc12)c1cc(-c2ccccc2Cl)nc2ccccc12	i	15.3*	i	i	i
Cc1ccc(C2=NOC(=O)/C2=C\C=C\c2ccccc2)cc1	i	0.5	i	i	8*
Cc1ccc(C(=O)Oc2ccc([N+](=O)[O-])cc2)cc1S(=O)(=O)N1CCCCCC1	i	-8.0	i	-8.06*	i
CCC1Oc2ccccc2N(CC(=O)NCCCN2CCC(C)CC2)C1=O (stereo not drawn)	i	5.5*	i	i	i
COc1ccc(NC(=O)CN(C)C(=O)Cn2c(=O)oc3ccccc32)cc1	i	-17.3	i	i	i
COc1ccc(N2CCN(c3ncnc4scc(-c5ccc(C)cc5)c34)CC2)cc1	i	-3.6	i	-7.87*	i
CCOC(=O)c1cc2c(=O)n3ccccc3nc2n(Cc2ccco2)c1=NC(=O)c1cccnc1	i	-22.7	7*	i	i
O=C(COC(=O)/C=C/c1ccc(C(F)(F)F)cc1)NC(=O)NCc1ccco1	i	/	/	/	/
COc1cc(COCC(O)CN2C(C)CCCC2C)cc(OC)c1OC (stereo not drawn)	i	-0.2	i	i	i
O=C(COC(=O)COc1ccccc1Cl)Nc1ccccc1OC(F)F	i	4.9*	i	i	i
OC(CNCC(c1ccco1)N1CCCCC1)c1ccccc1 (stereo not drawn)	i	5.9*	i	i	i
CC12c3ccccc3C(c3ccccc31)C1C(=O)N(c3ccncc3)C(=O)C12 (stereo not drawn)	i	-6.7	i	i	i
CCOC(=O)C1=C(COC(=O)c2ccc(Cl)cc2[N+](=O)[O-])NC(=O)NC1C (stereo not drawn)	i	-12.5	i	i	i
Cc1ccc(C2=NOC(c3nnc(-c4ccccc4)o3)C2)cc1 (stereo not drawn)	i	-1.3	i	i	8*
O=C(Nc1ccc(Cl)c([N+](=O)[O-])c1)Nc1nc2ccccc2s1	/	-8.8	9*	i	i
CCCCn1nc(NC(=O)COC)c2cc3ccc(C)cc3nc21	i	9.0*	i	i	i
CCC1(c2ccc(Cl)cc2)NC(=S)N(c2ccc(C)cc2)N1 (stereo not drawn)	i	37.6*	i	i	68*
Cc1c(C(=O)Nc2cccc([N+](=O)[O-])c2)cnn1-c1ccccc1	i	7.0*	i	i	i
CCOC(=O)c1sc(=S)n(C)c1NC(=O)c1ccc(C(C)(C)C)cc1	i	-10.5	11*	i	i
COc1ccc(-c2nnc(Nc3nc4c(OC)cccc4s3)o2)cc1	i	11.7*	i	i	50*
COc1cc(C(C[N+](=O)[O-])c2c(N)n(C)c(=O)n(C)c2=O)ccc1O (stereo not drawn)	i	-2.7	6*	i	i
CN(C)CCCNS(=O)(=O)c1ccc(N2CCC(c3ccc(Cl)cc3)=N2)cc1	/	8.7*	9*	-11.4*	i
COc1ccc(C(=O)NCCc2cccc(Cl)c2)cc1OC1CCN(C(C)=O)CC1	i	-6.7	i	i	i
Cc1ccc(C(NC(=O)C2CCCCC2)c2c(O)ccc3ccccc23)cc1 (stereo not drawn)	i	-16.4	9*	i	i
CCCc1nc2oc3c(NCCCN(C)C)ncnc3c2c2c1CCCC2	i	-8.0	i	i	8*
SMILES	KCNK3 inh	hERG rescue	KCNQ1 block	KCNK9 block	KCNQ1 act
COc1cc(NC(=O)Cn2cnc3c(SC)nc(N)nc32)cc(OC)c1OC	i	/	/	/	/
O=C(CSc1nnc(NC2CCCCC2)s1)N1CCOCC1	i	/	/	/	/
CC(=O)NC(c1ccc2ccccc2c1)c1ccc2cccnc2c1O (stereo not drawn)	i	-2.6	i	i	i
CC(=O)C(C(c1ccccc1)N1CCCc2ccccc21)N1CCOCC1 (stereo not drawn)	i	/	/	/	/
COC(=O)c1c(-c2ccccc2)noc1C	i	5.8*	i	i	i
COc1ccc(N2C(C(C)=O)=NN(c3ccccc3)C2c2cccs2)cc1 (stereo not drawn)	i	-8.9	7*	i	i
CC1=CC(C)(C)NC(=S)N1c1ccc(C)c(C)c1	i	4.5	i	i	i
COc1cccc(/C=C(/C#N)c2ccc(F)cc2)c1OCc1cccc(C(=O)O)c1	i	-3.9	i	i	i
COc1cccc(-c2ncc3ccccc3c2COC(=O)c2ccc(C(F)(F)F)cc2)c1	i	/	/	/	/
COc1ccc(-c2csc(=Nc3c(C)n(C)n(-c4ccccc4)c3=O)n2C(C)(C)C)cc1	i	5.1*	i	i	i
Cc1ccc(NC(=O)C(OC(=O)c2cc(C)oc2C)c2ccccc2)cc1 (stereo not drawn)	i	-4.8	i	i	i
COc1ccc(Cl)cc1Nc1nc(-c2sc(NC(=O)c3ccccc3)nc2C)cs1	/	-5.7	i	i	i
O=C(CNC(=O)c1ccccc1F)N/N=C/c1cc(Br)ccc1OCc1ccccc1	i	-14.9	i	-6.61*	i
COC(=O)C(NC(=O)c1ccc(F)cc1)(Nc1ncc(S(=O)(=O)c2ccc([N+](=O)[O-])cc2)s1)C(F)(F)F (stereo not drawn)	i	-20.9	7*	i	i
CCN1CCN(S(=O)(=O)c2ccc(Cl)c(C(=O)NCCc3ccccc3)c2)CC1	i	-10.7	i	i	i
CC(Oc1ccc(Cl)cc1Cl)C(=O)NC(=S)N1CCc2ccccc21 (stereo not drawn)	i	27.6*	i	i	9*
N#CC(C#N)=C1C=C2C=C(N3CCCCCC3)CCC2CC1 (stereo not drawn)	i	-44.5	i	i	i
C[C@H]1Oc2ccccc2C(=O)C1C(=O)c1ccccc1 (stereo partly drawn)	i	-7.0	i	i	i
COc1ccc(OC)c(/C=C/C(=O)NCCc2nc3ccccc3[nH]2)c1	i	-9.7	7*	i	i
CCCOc1ccc(/C=C/C(=O)Nc2ccc([N+](=O)[O-])cc2)cc1	i	-15.6	7*	i	i
Cc1nc(NCC2CCCO2)c2oc3ccccc3c2n1 (stereo not drawn)	i	-14.3	i	i	i
Cc1ccccc1-c1noc(-c2ccccc2C(=O)NCC2CCCO2)n1 (stereo not drawn)	i	-8.7	i	i	i
CCN(CC)c1ccc2cc(C(C)=O)c(=O)oc2c1	i	-25.3	i	i	i
Cc1cccc(S(=O)(=O)Nc2nc3ccccc3nc2Nc2cccc(C(=O)O)c2)c1	i	-13.1	i	i	i
CN(C(=O)CCNC(=O)Cn1cnc2ccccc2c1=O)c1ccc(Br)cc1	i	-3.1	i	i	i
O=Cc1ccc(-c2cc(Cl)ccc2Cl)[nH]1	i	-1.1	i	-6.66*	i
